In ChEMBL document CHEMBL3421533, “The Discovery of Orally Bioavailable Tyrosine Threonine Kinase (TTK) Inhibitors: 3-(4-(heterocyclyl)phenyl)-1H-indazole-5-carboxamides as Anticancer Agents” (J Med Chem, 2015):

Tested on: not listed separately
Assay: Cmax in athymic CD1 nude mouse at 10 mg/kg, po by LC-MS/MS analysis
Format: ADME, organism-based
Parameters: dose 10 mg/kg, route oral
Conditions: athymic CD1 nude, in vivo

Row | Structure (SMILES) | Cmax [ng/mL]
1 | O=C(N[C@H](c1ccccn1)C1CCCC1)c1ccc2[nH]nc(-c3ccc(N4[C@H]5CC[C@H]4CC(O)C5)cc3)c2c1 (stereo in doubt; 76) | 1500

Tested on: not listed separately
Assay: Half life in Sprague-Dawley rat at 1 mg/kg, iv by LC-MS/MS analysis
Format: ADME, organism-based
Parameters: dose 1 mg/kg, route intravenous
Conditions: in vivo

Row | Structure (SMILES) | half-life [min]
2 | O=C(N[C@H](c1ccccn1)C1CCCC1)c1ccc2[nH]nc(-c3ccc(N4[C@H]5CC[C@H]4CC(O)C5)cc3)c2c1 (stereo in doubt; 76) | 46.8

Tested on: MDA-MB-468
Assay: Cytotoxicity against human MDA-MB-468 cells after 5 days by sulforhodamine B assay
Format: functional
Conditions: not given
Procedure, shortened: (§1)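 Cancer lines were seeded at 800–6000 cells per well according to growth rate, 24 h before compound overlay. After culture, cells were fixed in situ and stained with sulforhodamine B. GI50 values were derived by curve fitting.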

Row | Structure (SMILES) | GI50 [nM]
3 | O=C(N[C@H](c1ccccn1)C1CCCC1)c1ccc2[nH]nc(-c3ccc(N4[C@H]5CC[C@H]4CC(O)C5)cc3)c2c1 (stereo in doubt; 76) | 20

Same assay, conditions: Homo sapiens, MDA-MB-468, 120 h

Row | Structure (SMILES) | GI50 [nM]
4 | O=C(CC1(N2CCOCC2)CCCCC1)Nc1ccc2[nH]nc(-c3ccc(N4CCOCC4)cc3)c2c1 | 440

Tested on: not listed separately
Assay: (§2) Half life in rat liver microsomes at 1 uM by LC-MS analysis
Format: ADME
Conditions: liver microsomes

Row | half-life at 1 µM [min] | Structure (SMILES)
5 | 10 | O=C(CC1(N2CCOCC2)CCCCC1)Nc1ccc2[nH]nc(-c3ccc(N4CCOCC4)cc3)c2c1

Tested on: Liver microsome
Assay: as §2
Format: ADME
Conditions: microsomes, 1 µM

Row | Structure (SMILES) | t1/2 [min]
6 | O=C(N[C@H](c1ccccn1)C1CCCC1)c1ccc2[nH]nc(-c3ccc(N4[C@H]5CC[C@H]4CC(O)C5)cc3)c2c1 (stereo in doubt; 76) | > 60

Target: Vascular endothelial growth factor receptor 2 (Homo sapiens, UniProt P35968)
Assay: Inhibition of recombinant KDR (unknown origin) preincubated for 15 mins prior to ATP addition by FRET-based homogenous assay
Conditions: not given

Sequence of Vascular endothelial growth factor receptor 2 (P35968 whole entry): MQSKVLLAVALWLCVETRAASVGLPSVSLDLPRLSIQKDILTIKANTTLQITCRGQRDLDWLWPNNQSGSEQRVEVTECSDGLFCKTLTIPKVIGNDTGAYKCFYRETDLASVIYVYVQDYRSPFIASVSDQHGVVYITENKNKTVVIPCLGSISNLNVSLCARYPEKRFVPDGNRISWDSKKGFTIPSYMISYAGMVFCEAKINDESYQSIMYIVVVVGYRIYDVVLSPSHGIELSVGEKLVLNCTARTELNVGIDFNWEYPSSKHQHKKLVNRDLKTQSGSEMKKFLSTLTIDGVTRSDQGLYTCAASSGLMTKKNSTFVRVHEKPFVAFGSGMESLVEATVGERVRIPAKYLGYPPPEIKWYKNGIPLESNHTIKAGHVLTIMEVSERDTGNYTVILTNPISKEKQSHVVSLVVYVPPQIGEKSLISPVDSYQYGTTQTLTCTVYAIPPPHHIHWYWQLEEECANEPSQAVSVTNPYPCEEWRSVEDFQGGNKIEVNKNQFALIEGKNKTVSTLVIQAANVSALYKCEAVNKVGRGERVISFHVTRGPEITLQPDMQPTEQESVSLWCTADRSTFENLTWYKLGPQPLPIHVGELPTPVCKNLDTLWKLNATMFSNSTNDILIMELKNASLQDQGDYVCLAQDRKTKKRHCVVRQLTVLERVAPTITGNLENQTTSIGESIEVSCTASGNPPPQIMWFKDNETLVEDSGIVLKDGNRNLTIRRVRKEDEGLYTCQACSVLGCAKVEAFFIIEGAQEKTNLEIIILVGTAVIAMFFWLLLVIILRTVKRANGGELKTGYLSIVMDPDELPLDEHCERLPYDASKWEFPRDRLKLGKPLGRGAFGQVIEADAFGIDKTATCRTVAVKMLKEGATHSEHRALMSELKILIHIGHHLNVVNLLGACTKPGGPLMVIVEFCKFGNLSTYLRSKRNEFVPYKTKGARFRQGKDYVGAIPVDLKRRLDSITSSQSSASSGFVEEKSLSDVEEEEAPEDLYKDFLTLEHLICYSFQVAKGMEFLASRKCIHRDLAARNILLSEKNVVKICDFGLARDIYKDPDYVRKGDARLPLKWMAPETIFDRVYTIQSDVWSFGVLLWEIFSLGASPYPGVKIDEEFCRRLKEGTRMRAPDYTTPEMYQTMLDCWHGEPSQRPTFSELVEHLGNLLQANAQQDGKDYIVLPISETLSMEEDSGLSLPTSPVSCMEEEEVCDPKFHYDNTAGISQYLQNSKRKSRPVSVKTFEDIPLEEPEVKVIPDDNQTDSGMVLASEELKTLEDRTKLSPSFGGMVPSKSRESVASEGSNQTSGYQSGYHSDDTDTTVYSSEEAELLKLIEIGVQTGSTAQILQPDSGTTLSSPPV

Row | IC50 [nM] | Structure (SMILES)
7 | 1200 | O=C(CC1(N2CCOCC2)CCCCC1)Nc1ccc2[nH]nc(-c3ccc(N4CCOCC4)cc3)c2c1

Target: T1, Aurora kinase A (Homo sapiens, UniProt O14965)
T1 sequence (O14965 whole entry): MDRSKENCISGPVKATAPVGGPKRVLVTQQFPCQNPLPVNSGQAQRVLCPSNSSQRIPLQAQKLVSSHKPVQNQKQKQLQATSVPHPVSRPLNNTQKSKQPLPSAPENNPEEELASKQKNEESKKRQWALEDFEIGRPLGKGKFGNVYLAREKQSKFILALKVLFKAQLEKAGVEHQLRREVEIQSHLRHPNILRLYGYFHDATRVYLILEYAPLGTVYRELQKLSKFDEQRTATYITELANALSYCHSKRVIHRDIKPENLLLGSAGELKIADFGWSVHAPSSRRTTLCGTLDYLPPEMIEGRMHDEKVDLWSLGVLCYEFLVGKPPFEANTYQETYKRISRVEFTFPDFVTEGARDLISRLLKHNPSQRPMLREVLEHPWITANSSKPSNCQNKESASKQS
Assay: Inhibition of recombinant AURKA (unknown origin) preincubated for 15 mins prior to ATP addition by FRET-based homogenous assay
Conditions: not given

Row | IC50 [nM] | Structure (SMILES)
8 | 2100 | O=C(CC1(N2CCOCC2)CCCCC1)Nc1ccc2[nH]nc(-c3ccc(N4CCOCC4)cc3)c2c1

Tested on: not listed separately
Assay: AUCinfinity in Sprague-Dawley rat at 1 mg/kg, iv by LC-MS/MS analysis
Format: ADME, organism-based
Parameters: time infinity, dose 1 mg/kg, route intravenous
Conditions: plasma

Row | Structure (SMILES) | AUC(0-inf) [ng·h/mL]
9 | O=C(N[C@H](c1ccccn1)C1CCCC1)c1ccc2[nH]nc(-c3ccc(N4[C@H]5CC[C@H]4CC(O)C5)cc3)c2c1 (stereo in doubt; 76) | 190

Target: Aurora kinase B/Inner centromere protein (Homo sapiens, UniProt Q96GD4)
Assay: Inhibition of AURKB/INCENP (unknown origin) preincubated for 15 mins prior to ATP addition by FRET-based homogenous assay
Format: protein-complex assay
Conditions: not given
Procedure, shortened: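 The enzyme was AURKB/INCENP in a FRET-based homogeneous assay run to kit specifications, with ATP at 128 μM. […] Each IC50 came from a single determination, reported with its standard fitting error.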

Sequence of Aurora kinase B/Inner centromere protein (Q96GD4 whole entry): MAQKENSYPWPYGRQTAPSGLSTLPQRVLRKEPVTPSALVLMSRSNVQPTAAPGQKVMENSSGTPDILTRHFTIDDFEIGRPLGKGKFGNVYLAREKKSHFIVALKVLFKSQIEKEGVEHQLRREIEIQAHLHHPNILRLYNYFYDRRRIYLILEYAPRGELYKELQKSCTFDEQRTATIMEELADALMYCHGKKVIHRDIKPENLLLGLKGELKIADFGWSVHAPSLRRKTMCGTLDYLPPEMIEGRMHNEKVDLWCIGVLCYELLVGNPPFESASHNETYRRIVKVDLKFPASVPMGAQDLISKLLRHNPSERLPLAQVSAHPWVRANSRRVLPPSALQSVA
Sequence of Aurora kinase B/Inner centromere protein (Q9NQS7 whole entry, further chain): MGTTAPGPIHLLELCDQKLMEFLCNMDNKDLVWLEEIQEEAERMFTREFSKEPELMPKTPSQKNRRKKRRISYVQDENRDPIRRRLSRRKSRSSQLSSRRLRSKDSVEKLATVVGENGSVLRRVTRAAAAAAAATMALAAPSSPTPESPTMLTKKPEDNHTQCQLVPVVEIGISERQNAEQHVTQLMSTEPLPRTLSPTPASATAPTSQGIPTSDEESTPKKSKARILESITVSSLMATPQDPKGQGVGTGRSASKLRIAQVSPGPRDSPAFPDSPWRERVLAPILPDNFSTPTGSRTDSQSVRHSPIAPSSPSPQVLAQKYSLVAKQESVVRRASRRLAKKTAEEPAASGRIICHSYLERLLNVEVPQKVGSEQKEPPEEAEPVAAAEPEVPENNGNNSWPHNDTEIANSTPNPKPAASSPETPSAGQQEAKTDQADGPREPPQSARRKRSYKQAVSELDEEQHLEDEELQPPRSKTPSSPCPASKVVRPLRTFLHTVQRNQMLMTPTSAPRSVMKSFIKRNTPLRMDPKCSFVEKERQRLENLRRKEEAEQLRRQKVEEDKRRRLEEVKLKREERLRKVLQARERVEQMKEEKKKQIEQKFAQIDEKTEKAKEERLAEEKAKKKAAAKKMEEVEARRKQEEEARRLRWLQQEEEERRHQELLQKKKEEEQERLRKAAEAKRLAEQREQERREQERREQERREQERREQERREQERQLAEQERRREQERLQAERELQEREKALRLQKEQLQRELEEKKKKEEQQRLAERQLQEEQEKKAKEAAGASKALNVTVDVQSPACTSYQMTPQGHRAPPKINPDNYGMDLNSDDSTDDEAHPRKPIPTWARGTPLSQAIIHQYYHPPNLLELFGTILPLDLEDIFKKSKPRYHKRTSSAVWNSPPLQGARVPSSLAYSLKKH

Row | Structure (SMILES) | IC50 [nM]
10 | O=C(N[C@H](c1ccccn1)C1CCCC1)c1ccc2[nH]nc(-c3ccc(N4[C@H]5CC[C@H]4CC(O)C5)cc3)c2c1 (stereo in doubt; 76) | > 6300

Tested on: not listed separately
Assay: Cytotoxicity against human HCT116 cells after 5 days by sulforhodamine B assay
Format: functional, HCT-116
Conditions: not given
Procedure, shortened: as §1

Row | Structure (SMILES) | GI50 [nM]
11 | O=C(N[C@H](c1ccccn1)C1CCCC1)c1ccc2[nH]nc(-c3ccc(N4[C@H]5CC[C@H]4CC(O)C5)cc3)c2c1 (stereo in doubt; 76) | 8

Same assay, conditions: Homo sapiens, HCT-116, 120 h

Row | Structure (SMILES) | GI50 [nM]
12 | O=C(CC1(N2CCOCC2)CCCCC1)Nc1ccc2[nH]nc(-c3ccc(N4CCOCC4)cc3)c2c1 | 94

Target: T2, Dual specificity protein kinase TTK (Homo sapiens, UniProt P33981)
T2 sequence (P33981 whole entry): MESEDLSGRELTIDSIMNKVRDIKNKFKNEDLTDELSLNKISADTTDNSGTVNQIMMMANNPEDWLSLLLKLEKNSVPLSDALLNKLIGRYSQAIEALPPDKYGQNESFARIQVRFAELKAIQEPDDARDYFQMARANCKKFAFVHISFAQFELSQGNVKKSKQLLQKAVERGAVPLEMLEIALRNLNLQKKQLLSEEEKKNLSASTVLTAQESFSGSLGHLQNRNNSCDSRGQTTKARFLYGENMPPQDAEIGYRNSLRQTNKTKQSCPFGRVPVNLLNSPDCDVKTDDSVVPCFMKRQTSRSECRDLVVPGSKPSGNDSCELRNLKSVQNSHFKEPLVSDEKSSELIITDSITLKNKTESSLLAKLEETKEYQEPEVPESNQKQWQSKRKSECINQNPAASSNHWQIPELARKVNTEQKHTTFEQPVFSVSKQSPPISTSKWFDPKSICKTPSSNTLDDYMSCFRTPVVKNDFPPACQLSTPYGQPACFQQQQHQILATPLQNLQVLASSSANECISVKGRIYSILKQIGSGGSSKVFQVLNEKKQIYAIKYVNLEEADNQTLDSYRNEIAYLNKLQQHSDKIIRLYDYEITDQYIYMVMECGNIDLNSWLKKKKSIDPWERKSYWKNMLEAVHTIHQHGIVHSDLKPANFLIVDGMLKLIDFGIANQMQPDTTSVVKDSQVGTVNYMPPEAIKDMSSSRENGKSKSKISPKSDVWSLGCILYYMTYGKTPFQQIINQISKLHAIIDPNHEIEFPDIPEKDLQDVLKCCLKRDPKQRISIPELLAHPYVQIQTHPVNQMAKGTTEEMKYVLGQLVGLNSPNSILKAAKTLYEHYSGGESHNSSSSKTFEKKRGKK
Assay: Inhibition of amino terminal GST-fused full length human TTK using His6-SUMO-TTK-N as substrate preincubated for 15 mins prior to ATP addition by indirect ELISA detection system
Conditions: not given

Row | Structure (SMILES) | IC50 [nM]
13 | O=C(CC1(N2CCOCC2)CCCCC1)Nc1ccc2[nH]nc(-c3ccc(N4CCOCC4)cc3)c2c1 | 12
14 | O=C(N[C@H](c1ccccn1)C1CCCC1)c1ccc2[nH]nc(-c3ccc(N4[C@H]5CC[C@H]4CC(O)C5)cc3)c2c1 (stereo in doubt; 76) | 4.3

Target: Cytochrome P450 3A4 (Homo sapiens, UniProt P08684)
Assay: Inhibition of human CYP3A4 using BFC as substrate preincubated for 10 mins followed by enzyme/substrate addition measured after 30 mins by fluorescence assay
Format: ADME
Conditions: not given

Sequence of Cytochrome P450 3A4 (P08684 whole entry): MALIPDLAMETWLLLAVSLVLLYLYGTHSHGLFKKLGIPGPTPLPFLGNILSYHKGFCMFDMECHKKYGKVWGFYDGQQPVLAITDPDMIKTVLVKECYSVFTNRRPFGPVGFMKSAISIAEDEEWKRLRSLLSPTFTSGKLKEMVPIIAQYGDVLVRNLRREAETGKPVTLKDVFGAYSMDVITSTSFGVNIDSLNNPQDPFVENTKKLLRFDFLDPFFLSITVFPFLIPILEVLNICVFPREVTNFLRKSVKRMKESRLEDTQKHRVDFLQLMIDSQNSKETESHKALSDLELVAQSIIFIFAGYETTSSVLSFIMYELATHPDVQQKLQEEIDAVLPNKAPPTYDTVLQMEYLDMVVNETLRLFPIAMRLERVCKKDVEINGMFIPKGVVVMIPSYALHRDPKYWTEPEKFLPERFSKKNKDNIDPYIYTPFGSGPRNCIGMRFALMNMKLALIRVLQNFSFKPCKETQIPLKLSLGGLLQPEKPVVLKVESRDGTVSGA

Row | Structure (SMILES) | IC50 [nM]
15 | O=C(N[C@H](c1ccccn1)C1CCCC1)c1ccc2[nH]nc(-c3ccc(N4[C@H]5CC[C@H]4CC(O)C5)cc3)c2c1 (stereo in doubt; 76) | 820

Tested on: not listed separately
Assay: Clearance in Sprague-Dawley rat at 1 mg/kg, iv by LC-MS/MS analysis
Format: ADME, organism-based
Parameters: dose 1 mg/kg, route intravenous
Conditions: in vivo

Row | Structure (SMILES) | clearance [mL/min/kg]
16 | O=C(N[C@H](c1ccccn1)C1CCCC1)c1ccc2[nH]nc(-c3ccc(N4[C@H]5CC[C@H]4CC(O)C5)cc3)c2c1 (stereo in doubt; 76) | 91

Tested on: not listed separately
Assay: Oral bioavailability in Sprague-Dawley rat at 5 mg/kg by LC-MS/MS analysis
Format: ADME, organism-based
Conditions: in vivo

Row | Structure (SMILES) | bioavailability [%]
17 | O=C(N[C@H](c1ccccn1)C1CCCC1)c1ccc2[nH]nc(-c3ccc(N4[C@H]5CC[C@H]4CC(O)C5)cc3)c2c1 (stereo in doubt; 76) | 13

Tested on: not listed separately
Assay: AUCinfinity in athymic CD1 nude mouse at 10 mg/kg, po by LC-MS/MS analysis
Format: ADME, organism-based, Plasma
Parameters: time infinity, dose 10 mg/kg, route oral
Conditions: athymic CD1 nude, plasma

Row | Structure (SMILES) | AUC(0-inf) [ng·h/mL]
18 | O=C(N[C@H](c1ccccn1)C1CCCC1)c1ccc2[nH]nc(-c3ccc(N4[C@H]5CC[C@H]4CC(O)C5)cc3)c2c1 (stereo in doubt; 76) | 2600

Tested on: not listed separately
Assay: Cytotoxicity against human OVCAR3 cells after 5 days by sulforhodamine B assay
Format: functional, OVCAR-3
Conditions: not given

Row | Structure (SMILES) | GI50 [nM]
19 | O=C(N[C@H](c1ccccn1)C1CCCC1)c1ccc2[nH]nc(-c3ccc(N4[C@H]5CC[C@H]4CC(O)C5)cc3)c2c1 (stereo in doubt; 76) | 50

Tested on: not listed separately
Assay: Half life in mouse liver microsomes at 1 uM by LC-MS analysis
Format: ADME
Conditions: liver microsomes

Row | Structure (SMILES) | half-life at 1 µM [min]
20 | O=C(CC1(N2CCOCC2)CCCCC1)Nc1ccc2[nH]nc(-c3ccc(N4CCOCC4)cc3)c2c1 | 5.8
21 | O=C(N[C@H](c1ccccn1)C1CCCC1)c1ccc2[nH]nc(-c3ccc(N4[C@H]5CC[C@H]4CC(O)C5)cc3)c2c1 (stereo in doubt; 76) | > 60

Tested on: not listed separately
Assay: AUCinfinity in Sprague-Dawley rat at 5 mg/kg, po by LC-MS/MS analysis
Format: ADME, organism-based
Parameters: time infinity, dose 5 mg/kg, route oral
Conditions: plasma

Row | Structure (SMILES) | AUC(0-inf) [ng·h/mL]
22 | O=C(N[C@H](c1ccccn1)C1CCCC1)c1ccc2[nH]nc(-c3ccc(N4[C@H]5CC[C@H]4CC(O)C5)cc3)c2c1 (stereo in doubt; 76) | 130
